Published values gathered from unrelated publications.
Read-out: cell growth or viability

| Structure (SMILES) | cell line | technique | time | IC50 |
| --- | --- | --- | --- | --- |
| NS(=O)(=O)c1ccc(-n2nc(C(=O)NN=Cc3cccnc3)cc2-c2ccccc2)cc1 | HT-29 | fluorescence | 48 h | 32.3 µM |
| O=C(NO)c1ccc(N2CCN(Cc3cnc4ccccc4c3)CC2)cc1 | LLC-PK1 | – | 48 h | > 69.1 µM |
| CC(=O)O[C@@H]1CC[C@@]2(C)[C@@H](CC[C@]3(C)[C@@H]2C(=O)C=C2[C@@H]4[C@@H](C)[C@H](C)CC[C@]4(C)CC[C@]23C)[C@@]1(C)C(=O)O | Caco-2 | MTT | 6 h | 1.61 µM |
| CC(C)N=c1cc2n(-c3ccc(Cl)cc3)c3ccccc3nc-2cc1Nc1ccc(Cl)cc1 | Caco-2 | MTT | 24 h | 23.3 µg/mL |
| CC(C)(C)c1cnc(CSc2cnc(NC(=O)C3CCN(C(=O)CCCCCCCN4Cc5cc6c(cc5C4)C(=O)N(C4CCC(=O)NC4=O)C6=O)CC3)s2)o1 (centres unmarked) | SK-UT-1 | MTT | – | 0.106 µM |
| COc1ccc(C=NNC(=O)c2cc(-c3ccccc3)n(-c3ccc(S(N)(=O)=O)cc3)n2)cc1OC | HT-29 | fluorescence | 48 h | 25.8 µM |
| COc1cccc2c1C(=O)c1c(O)c3c(c(O)c1C2=O)C[C@@](O)(C(=O)CO)C[C@@H]3O[C@H]1C[C@H](N)[C@H](O)[C@H](C)O1 | SU-DHL-4 | – | 96 h | 0.00506 µM |
| NS(=O)(=O)c1ccc(-n2nc(C(=O)NN=Cc3ccc(O)cc3)cc2-c2ccccc2)cc1 | HT-29 | fluorescence | 48 h | 19.7 µM |
| O=c1c2cc(Cl)ccc2nc(-c2ccccc2)n1N=Cc1ccccc1Cl | LLC-PK1 | MTT | 72 h | 351 µM |
| C=CC(=O)N1CCC[C@@H](n2nc(-c3ccc(Oc4ccccc4)cc3)c3c(N)ncnc32)C1 | SU-DHL-4 | resazurin | 72 h | 0.454 µM |
| CCOc1ccc(C=Nn2c(-c3ccccc3)nc3ccc(Cl)cc3c2=O)cc1O | LLC-PK1 | MTT | 72 h | 342 µM |
| NS(=O)(=O)c1ccc(-n2nc(C(=O)NN3C(=O)c4ccccc4C3=O)cc2-c2ccccc2)cc1 | HT-29 | fluorescence | 48 h | 48.3 µM |
| COc1ccc(C=Nn2c(-c3ccccc3)nc3ccc(Cl)cc3c2=O)cc1OC | LLC-PK1 | MTT | 72 h | 462 µM |
| NS(=O)(=O)c1ccc(-n2nc(C(=O)NN3C(=O)CCC3=O)cc2-c2ccccc2)cc1 | HT-29 | fluorescence | 48 h | 31.4 µM |
| O=c1c2cc(Cl)ccc2nc(-c2ccccc2)n1N=Cc1ccc(Br)cc1O | LLC-PK1 | MTT | 72 h | 34.8 µM |
| Cc1ccc(S(=O)(=O)n2cc(CNc3ccc(C(=O)NO)cc3)c3ccccc32)cc1 | LLC-PK1 | – | 48 h | 9.99 µM |
| O=c1c2cc(Cl)ccc2nc(-c2ccccc2)n1N=Cc1ccc([N+](=O)[O-])cc1 | LLC-PK1 | MTT | 72 h | 115 µM |
| CC(=NNC(=O)c1cc(-c2ccccc2)n(-c2ccc(S(N)(=O)=O)cc2)n1)c1ccc(Br)cc1 | HT-29 | fluorescence | 48 h | 37.2 µM |
| O=C(NO)c1ccc(NCc2cnc3ccccc3c2)cc1 | LLC-PK1 | – | 48 h | 9.38 µM |
| O=c1c2cc(Cl)ccc2nc(-c2ccccc2)n1N=Cc1ccccc1 | LLC-PK1 | MTT | 72 h | 303 µM |
